From PubChem BioAssay
Inconclusive results are not listed. Activity calls are given as the source filed them.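 The calls were made as follows, unless noted: active = viability at or below 27.92% in each of two runs, the all-compound median minus 4 SD; inconclusive = no clear call, values can overlap the other calls; inactive = the rest.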

Experiments:
[1] = S. cerevisiae growth inhibition in permissive medium (OD615), pilot counter-assay for S. cerevisiae lifespan shortening project, permissive growth control (AID 705;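 active = growth inhibition above 25% in both replicates, a cutoff set 3 SD above the mean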); details: OD615, 24 h, at 10 µM, hits give high values
Outline: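 assay system = Saccharomyces cerevisiae strain carrying genetically modified DeaD replicative-lifespan system | technique = absorbance (optical density) at 615 nm | buffer or medium = permissive raffinose/galactose medium | timing = cells pre-grown 4 h, then 24 h compound exposure, 30 °C humidified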

[2] = S. cerevisiae growth inhibition in restrictive medium, OD615, pilot screen, restrictive growth control, yeast lifespan reduction project (AID 706;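 active = growth inhibition above a set limit, 3 SD over mean compound inhibition, in both replicates, cut at about 43% in these data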;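 also: modified DeaD lifespan yeast strain shifted to restrictive glucose medium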); details: OD615, 48 h, at 10 µM, hits give high values
Outline: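 System: modified S. cerevisiae. Buffer or medium: CSMM-D glucose medium. Incubation: 4 h pre-growth plus 48 h compound exposure, 30 °C. Detection: absorbance (optical density) measured at 615 nm.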

[3] = doxorubicin toxicity protection in MRP-1 cells – H69AR cells, CellTiter-Glo, duplicate, MRP-1 activator project, pilot screen (AID 807;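 active = viability increase at or above a cutoff of the median across tested compounds plus 3 SD, cut at about 8.5% in these data, passing the limit was not always enough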;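 also: compound pretreatment 18-22 h then 72 h combined with doxorubicin; 0% = doxorubicin alone and 100% = vehicle without doxorubicin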); details: H69AR viability with doxorubicin, CellTiter-Glo luminescence; at 10 µM; hits give high values
[4] = viability of HCT116 without oncogenic beta-catenin – human colon tumor cells, pilot screen (AID 823;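 active = cell viability at or below a set limit in both duplicate runs, the limit being the all-compound median minus 4 SD, cut at about 23% in these data, passing the limit was not always enough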;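 also: 0% = wells killed by 20 µM Hyamine and 100% = untreated DMSO cell wells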); details: HCT116 beta-catenin knockout viability, CellTiter-Glo, 60 h; at 10 µM; hits give low values
[5] = viability of PTEN-null HCT116 cells – cell-based, HCT116 clonal line, CellTiter-Glo, pilot screen (AID 824); details: HCT116 PTEN-deleted viability, 60 h, at 10 µM, hits give low values;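 also: 0% = 20 µM Hyamine control and 100% = vehicle cell control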
[6] = RAM pathway blockade in budding yeast – dse1pr::URA3 reporter, 5-FOA selection, pilot screen (AID 869;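 active = inhibition over a set limit, the all-compound mean plus 3 SD, in both replicate runs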;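 also: 0% = DMSO wells with no growth and 100% = 10 µM 1-NA-PP1 with full growth; RAM network block rescues cells from 5-FOA so hits raise OD615 growth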); details: S. cerevisiae dse1pr::URA3 5-FOA growth, OD615, 2 d; at 10 µM; hits give high values; strain carries analog-sensitive mutant Cbk1 kinase
[7] = RAM signaling pathway blockade in yeast – S. cerevisiae, Pdr1DBD-CYC8 efflux-inhibited sensitized strain, primary screen (AID 1298;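 active = RAM network inhibition above 8.4% in each of two replicates, 3 SD over the compound average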;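 also: 0% = DMSO untreated cells without growth and 100% = 10 µM 1-NA-PP1 full growth; higher means more yeast growth rescued from 5-FOA killing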); details: S. cerevisiae cbk1-as DSE1-URA3 strain, 5-FOA growth OD615, 2 d; at 50 µM; hits give high values

CC1CN(c2nc3c(c(=O)[nH]c(=O)n3C)n2Cc2ccccc2F)CC(C)O1 (configuration not stated)
inactive: growth inhibition [1] -3.05% | growth inhibition [2] 2.61% | viability increase [3] -1.3% | viability [4] 99.1% | viability [5] 90.7% | inhibition [6] 1.68% | RAM network inhibition [7] 0.95%

O=C(NC1CCCC1)c1ccc(CS(=O)(=O)c2ccc(Br)cc2)o1
inactive: growth inhibition [1] -3.78% | growth inhibition [2] -9.12% | viability increase [3] -0.83% | viability [4] 102% | viability [5] 93.9% | inhibition [6] 3.01% | RAM network inhibition [7] 1.03%

Cc1cc(C)c2c(n1)nn1c(C)c(CCC(=O)NCc3ccco3)c(C)nc21
inactive: growth inhibition [1] 3.4% | growth inhibition [2] 1.73% | viability increase [3] -4.82% | viability [4] 89.8% | viability [5] 94.8% | inhibition [6] 0.545% | RAM network inhibition [7] 2.09%

Cc1cccc(C2N(c3ccc(F)cc3)C(=O)C3CCCN32)c1 (configuration not stated)
inactive: growth inhibition [1] -1.45% | growth inhibition [2] -4.47% | viability increase [3] 0.04% | viability [4] 98.4% | viability [5] 94.8% | inhibition [6] 0.71% | RAM network inhibition [7] 3.46%

O=C(NCC1CCCO1)c1ccc2c(=O)n(CCc3ccccc3)c(=O)[nH]c2c1 (configuration not stated)
inactive: growth inhibition [1] -3.02% | growth inhibition [2] -27% | viability increase [3] -1.15% | viability [4] 104% | viability [5] 102% | inhibition [6] 4.28% | RAM network inhibition [7] 3.8%

CCOc1ccc(N(CC(=O)Nc2ccc3c(c2)OCCO3)S(=O)(=O)c2c(C)noc2C)cc1
inactive: growth inhibition [1] -6.29% | growth inhibition [2] -0.165% | viability increase [3] -3.41% | viability [4] 81.6% | viability [5] 87% | inhibition [6] 3.58% | RAM network inhibition [7] 4.67%

CCOC(=O)CNC(=O)Cn1cnc2sc(C)c(S(=O)(=O)N3CCC(C)CC3)c2c1=O
inactive: growth inhibition [1] -5.06% | growth inhibition [2] -1.62% | viability increase [3] -2.55% | viability [4] 94% | viability [5] 93.6% | inhibition [6] 0.32% | RAM network inhibition [7] 4.1%

CC1=C(NCCc2ccccc2)CCC1=O
inactive: growth inhibition [1] 1.6% | growth inhibition [2] -14.4% | viability increase [3] -2.97% | viability [4] 92% | viability [5] 86.2% | inhibition [6] 1.74% | RAM network inhibition [7] 2.7%

COc1ccc(N2CCN(C(=O)c3sc4nc(-c5ccc(F)cc5)cn4c3C)CC2)cc1
inactive: growth inhibition [1] -10.6% | growth inhibition [2] -19.7% | viability increase [3] -4.7% | viability [4] 102% | viability [5] 95.6% | inhibition [6] 2.24% | RAM network inhibition [7] 3.45%

COc1cccc(NC(=O)c2nnn(CCc3ccccc3)c2N)c1
inactive: growth inhibition [1] -1.48% | growth inhibition [2] 0.3% | viability increase [3] -6.11% | viability [4] 65.9% | viability [5] 50.7% | inhibition [6] 2.52% | RAM network inhibition [7] 0.72%

Cn1c(Cn2c(=O)sc3ccccc32)nnc1SCC(=O)N1CCN(c2ccccc2)CC1
inactive: growth inhibition [1] 0.845% | growth inhibition [2] 24.3% | viability increase [3] -0.95% | viability [4] 100% | viability [5] 96.6% | inhibition [6] 0.04% | RAM network inhibition [7] 3.66%

O=C(NCCC1=CCCCC1)C1CCN(c2nnc(-n3cccc3)s2)CC1
inactive: growth inhibition [1] 3.32% | growth inhibition [2] 4.32% | viability increase [3] -0.38% | viability [4] 85.2% | viability [5] 82.2% | inhibition [6] 2.42% | RAM network inhibition [7] 1.13%

Cc1ccccc1Cn1c(CN2CCN(C(=O)c3ccco3)CC2)nc2c1c(=O)n(C)c(=O)n2C
inactive: growth inhibition [1] 1.26% | growth inhibition [2] -4.52% | viability increase [3] -4.75% | viability [4] 94.1% | viability [5] 95.7% | inhibition [6] 0.335% | RAM network inhibition [7] 1.2%

Cc1ccsc1-c1nc(CSCC(=O)NCc2ccc3c(c2)OCO3)c(C)o1
inactive: growth inhibition [1] -9.04% | growth inhibition [2] 2.91% | viability increase [3] -0.27% | viability [4] 87.2% | viability [5] 84% | inhibition [6] 0.83% | RAM network inhibition [7] 9.63%

c1ccc(-c2ccc(-c3nc(-c4ccncc4)no3)cc2)cc1
inactive: growth inhibition [1] 14.4% | growth inhibition [2] 14.4% | viability increase [3] 2.99% | viability [4] 66.4% | viability [5] 82.5% | inhibition [6] 1.32% | RAM network inhibition [7] 2.1%

Cc1cccc(C)c1N1C(=O)c2ccccc2C1=O
inactive: growth inhibition [1] -6.34% | growth inhibition [2] -3.44% | viability increase [3] -1.87% | viability [4] 105% | viability [5] 92.7% | inhibition [6] 0.535% | RAM network inhibition [7] 2.47%

COc1ccc(-c2nc(CNS(=O)(=O)c3cc(OC)ccc3OC)cs2)cc1
inactive: growth inhibition [1] 2.43% | growth inhibition [2] 5.36% | viability increase [3] -1.76% | viability [4] 92% | viability [5] 89.7% | inhibition [6] 0.53% | RAM network inhibition [7] 5.82%

Cc1cc(C(=O)NCc2ccco2)cs1
inactive: growth inhibition [1] -6.77% | growth inhibition [2] -6.79% | viability increase [3] -2.37% | viability [4] 106% | viability [5] 99.9% | inhibition [6] 2.28% | RAM network inhibition [7] -0.32%

O=C(NCc1ccc(Cl)c(Cl)c1)c1ccco1
inactive: growth inhibition [1] -5.02% | growth inhibition [2] -2.23% | viability increase [3] -3.58% | viability [4] 90.8% | viability [5] 84.9% | inhibition [6] 1.23% | RAM network inhibition [7] 3.74%

N=c1sccn1CC(=O)Nc1ccccc1-c1ccccc1
inactive: growth inhibition [1] -5.55% | growth inhibition [2] -3.2% | viability increase [3] -2.08% | viability [4] 94.3% | viability [5] 95.8% | inhibition [6] 2.95% | RAM network inhibition [7] 3.6%

COC(=O)c1cc(Nc2cc(C)nc3ncnn23)cc(C(=O)OC)c1
inactive: growth inhibition [1] 7.62% | growth inhibition [2] 11% | viability increase [3] -3.2% | viability [4] 108% | viability [5] 97.1% | inhibition [6] 1.31% | RAM network inhibition [7] 1.36%

Cc1noc(C(=O)NCc2cccnc2)c1Cl
inactive: growth inhibition [1] -7.93% | growth inhibition [2] -8.18% | viability increase [3] 1.31% | viability [4] 110% | viability [5] 101% | inhibition [6] 0.865% | RAM network inhibition [7] 5.93%

O=S(=O)(NC1c2cccc3cccc(c23)C1N1CCNCC1)c1ccccc1 (configuration not stated)
inactive: growth inhibition [1] -10.4% | growth inhibition [2] -14.2% | viability increase [3] -5.27% | viability [4] 68% | viability [5] 74.8% | inhibition [6] 1.62% | RAM network inhibition [7] 2.72%

O=C(CSC1=NS(=O)(=O)c2ccccc21)Nc1ccccc1
active: growth inhibition [1] 56.7% | growth inhibition [2] 96.9%
inactive: viability increase [3] -2.73% | viability [4] 94.3% | viability [5] 104% | inhibition [6] -0.07% | RAM network inhibition [7] -0.47%

O=C(C1CCCN(c2nnc(-n3cccc3)s2)C1)N1CCN(c2ccccc2)CC1 (configuration not stated)
inactive: growth inhibition [1] -4% | growth inhibition [2] -4.55% | viability increase [3] -1.11% | viability [4] 88.9% | viability [5] 86.5% | inhibition [6] 0.485% | RAM network inhibition [7] 1.12%

CCc1cc(C(=O)Cc2cnn(-c3ccccc3)c2)c(O)cc1O
inactive: growth inhibition [1] -6.31% | growth inhibition [2] -9.12% | viability increase [3] -2.95% | viability [4] 101% | viability [5] 99.1% | inhibition [6] 1.42% | RAM network inhibition [7] 3.54%

CCOc1ccc(NC2CCN(C(C)=O)CC2)cc1
inactive: growth inhibition [1] -12.8% | growth inhibition [2] -7.46% | viability increase [3] 0.27% | viability [4] 95.2% | viability [5] 97% | inhibition [6] 0.625% | RAM network inhibition [7] 6.44%

CC(=O)Oc1ccc(N2C(=O)CC(N3CCOCC3)C2=O)cc1 (configuration not stated)
inactive: growth inhibition [1] 2.42% | growth inhibition [2] 15% | viability increase [3] -0.57% | viability [4] 103% | viability [5] 99.9% | inhibition [6] 0.405% | RAM network inhibition [7] 0.46%

Cc1nn(C(=O)c2cccs2)c(N)c1-c1ccccc1
inactive: growth inhibition [1] 2.29% | growth inhibition [2] 5.9% | viability increase [3] 0.4% | viability [4] 84.4% | viability [5] 96% | inhibition [6] 0.035% | RAM network inhibition [7] 2.36%

Nc1nnc(CCc2ccccc2)s1
inactive: growth inhibition [1] -1.91% | growth inhibition [2] 8.1% | viability increase [3] 0.12% | viability [4] 96.2% | viability [5] 98.9% | inhibition [6] 1.77% | RAM network inhibition [7] 0.62%

CCC(C#CCN1CCOCC1)(CC)OCCC#N
inactive: growth inhibition [1] -6.57% | growth inhibition [2] -3.89% | viability increase [3] -0.51% | viability [4] 97% | viability [5] 95.9% | inhibition [6] 1.35% | RAM network inhibition [7] 0.88%

CCCn1c(=S)[nH]c2cc(C(=O)NCC3CCCO3)ccc2c1=O (configuration not stated)
inactive: growth inhibition [1] -1.52% | growth inhibition [2] 7.49% | viability increase [3] 0.21% | viability [4] 104% | viability [5] 86.5% | inhibition [6] 1.96% | RAM network inhibition [7] 2.81%

Cc1nn(-c2ccccc2)c(C)c1NC(=O)Cc1cccs1
inactive: growth inhibition [1] -10.7% | growth inhibition [2] -4.28% | viability increase [3] -2.07% | viability [4] 95.2% | viability [5] 92.1% | inhibition [6] 1.18% | RAM network inhibition [7] 1.1%

CCSc1nc2c(cnn2-c2ccc(C)c(C)c2)c(=O)[nH]1
inactive: growth inhibition [1] -2.47% | growth inhibition [2] -2.05% | viability increase [3] -1% | viability [4] 98.8% | viability [5] 94.2% | inhibition [6] 1.42% | RAM network inhibition [7] 7.85%

COc1ccc(-n2c(Cc3cc(=O)[nH]c(=O)[nH]3)nnc2SCC(=O)N2CCCC2)cc1
inactive: growth inhibition [1] -4.92% | growth inhibition [2] -0.375% | viability increase [3] 0.36% | viability [4] 101% | viability [5] 97.9% | inhibition [6] 0.805% | RAM network inhibition [7] 0.42%

COc1ccc(Cc2nc(-c3ccc(Br)o3)no2)cc1OC
inactive: growth inhibition [1] -14.4% | growth inhibition [2] -3.81% | viability increase [3] -0.22% | viability [4] 92.2% | viability [5] 81.2% | inhibition [6] 0.995% | RAM network inhibition [7] 4.17%
